Compound activity (PubChem BioAssay)
PLCg1 inh: inhibitors of human phospholipase C gamma1. P19174. purified PLC-gamma1, fluorogenic substrate, fluorescence. inhibition, % at 12.2 µM. hit rate 0.84% among 370,000; in the data active = inhibition above about 9.5%
DDE Tn7 FP inh: DD(E)-Tn7 binding inhibition, primary FP screen; P02675; FP displacement of FITC-Tn7 peptide from fibrin DD(E); 0% = median of compound wells per plate; AID 720508; inhibition, % at 8.3 µM; hit rate 0.13% among 370,000;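 active = inhibition above the mean of compounds falling within the control limits plus 3 SD of them, cut at about 14% in these data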
Target sequence (P02675 whole entry, looked up): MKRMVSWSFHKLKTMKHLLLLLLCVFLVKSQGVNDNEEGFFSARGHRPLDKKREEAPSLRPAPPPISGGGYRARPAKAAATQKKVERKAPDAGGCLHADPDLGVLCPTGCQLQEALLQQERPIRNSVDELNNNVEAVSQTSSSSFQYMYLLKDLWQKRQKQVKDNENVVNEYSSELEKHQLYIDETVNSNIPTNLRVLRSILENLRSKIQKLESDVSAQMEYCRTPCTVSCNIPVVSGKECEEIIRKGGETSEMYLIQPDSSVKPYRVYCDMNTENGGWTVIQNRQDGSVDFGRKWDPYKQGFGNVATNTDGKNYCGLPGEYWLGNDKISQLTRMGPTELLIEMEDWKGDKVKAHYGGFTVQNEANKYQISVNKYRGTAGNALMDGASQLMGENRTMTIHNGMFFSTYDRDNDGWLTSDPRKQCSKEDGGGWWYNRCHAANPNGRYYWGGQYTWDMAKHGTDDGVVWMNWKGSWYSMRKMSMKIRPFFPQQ
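System: human fibrin DD(E); quantity: Fibrin-DD(E) at 2 µM final; also added: fluorescent Tn7 probe at 0.1 µM; compound dosing: single nominal test concentration of 8.3 µM per compound; schedule: 10 min preincubation, 3 h with tracer, room temperature; detection: fluorescence polarization of the labelled Tn7 tracer; repeats: one replicate per compound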
PLCb3 inh: inhibitors of human phospholipase C beta3 | Q01970 | Purified PLC-beta3, fluorogenic substrate, fluorescence | inhibition, % at 12.2 µM | hit rate 0.18% among 370,000 | AID 720704
DDE Tn6 FP inh: disrupts Tn6 cyclic peptide binding to fibrin D-Dimer-E complex. inhibition, % at 8.3 µM. hit rate 0.21% among 370,000. P02675. AID 720509. Fibrin DD(E) TRITC-Tn6 fluorescence polarization displacement;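 active = inhibition above a per-campaign cutoff: mean of compounds within control limits plus 3 SD, cut at about 15% in these data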
ADAM10 inh: inhibits human ADAM10. AID 720582. inhibition, % at 7 µM. O14672. recombinant ADAM10, EDANS/DABCYL FRET peptide cleavage, 3 h. hit rate 0.62% among 370,000;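 active = inhibition above a per-campaign cutoff equal to the mean of compounds falling between control-based bounds plus 3 SD, cut at about 20% in these data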
ADAM17 inh: inhibitors of human ADAM17; recombinant ADAM17, EDANS/DABCYL FRET peptide cleavage; inhibition, % at 6.95 µM; AID 720648; P78536; hit rate 0.83% among 370,000;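 active = inhibition above the mean of compounds lying between control limits plus 3 SD, set per campaign, cut at about 8.5% in these data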
ADAM10 confirm: confirmation of inhibitors of human ADAM10. shares compounds with ADAM10 inh. ADAM10 QFRET peptide cleavage, EDANS fluorescence. inhibition, % at 6.95 µM. hit rate 1% among 2,100. AID 743208;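 active = inhibition above about 20% chosen separately for each screening run, limit read from the data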
ADAM17 ctr: counter-screen for ADAM10 exosite inhibitors: inhibitors of human ADAM17; shares compounds with ADAM10 inh; ADAM17 QFRET peptide cleavage, EDANS fluorescence; inhibition, % at 6.95 µM; hit rate 0.5% among 2,100; AID 743214;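 active = mean triplicate inhibition above the solvent-only control wells' mean plus 3 SD, cut at about 12% in these data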
ADAM10 ctr: inhibits human ADAM10 in ADAM17 exosite counter-screen; inhibition, % at 6.95 µM; hit rate 47% among 2,900; recombinant ADAM10, EDANS/DABCYL FRET peptide cleavage, 3 h; shares compounds with ADAM17 inh;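 active = mean inhibition over the triplicate runs exceeds the activity threshold set in the earlier primary screen, cut at about 20% in these data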
ADAM17 confirm: human ADAM17 inhibition, confirmation. shares compounds with ADAM17 inh. recombinant ADAM17, EDANS/DABCYL QFRET peptide cleavage. inhibition, % at 6.95 µM. hit rate 65% among 2,900. AID 743257;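 active = mean inhibition across replicates above the hit cutoff set in the primary screen, cut at about 8.5% in these data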
PLCgamma1 ctr: PLC-gamma1 inhibition, counter-screen for PLC-beta3 hits; shares compounds with PLCg1 inh; purified PLC-gamma1, fluorogenic substrate, fluorescence; inhibition, % at 12.3 µM; hit rate 3.1% among 3,300; in the data active = inhibition above about 9.5%
PLCbeta3 conf: confirmation of human PLC-beta3 inhibitors. hit rate 1% among 3,300. shares compounds with PLCg1 inh. purified PLC-beta3, fluorogenic substrate fluorescence. AID 743261. inhibition, % at 12.3 µM
Hits are given with their value; – = inactive; · = not tested or not shown. Shown are actives, neighbours in structure and some others; about 2.3% of the full set was active somewhere. Cut-off read from the data, not from the text of the source, unless noted: active = inhibition above about 11%; inactive = the rest.

SMILES	PLCg1 inh	DDE Tn7 FP inh	PLCb3 inh	DDE Tn6 FP inh	ADAM10 inh	ADAM17 inh	ADAM10 ctr	ADAM17 confirm	others
Cc1cccc(OP(N)(N)=O)c1C	–	–	–	–	–	–	·	·
CC(=O)CC(=O)C1C(=O)N(C)C(=O)N(C)C1=O	11	–	–	–	–	–	·	·	PLCgamma1 ctr=–;PLCbeta3 conf=–
O=c1c(C=NCc2cccs2)c(O)n(C2CCCCC2)c(=O)n1C1CCCCC1	–	–	–	–	–	–	·	·
Cc1ccc(C(C)C)c(OCC(=O)N2CCN(Cc3nc4cc([N+](=O)[O-])ccc4n3C)CC2)c1	–	–	–	–	–	–	·	·
O=C1CN=C(c2ccccc2)c2ccccc2N1Cc1ccc(C(F)(F)F)cc1	–	–	–	–	–	–	·	·
N=C(N)c1c(O)n(C2CCCCC2)c(=O)n(C2CCCCC2)c1=O	–	–	–	–	–	9.6	52	24
COC(=O)C1=C(c2ccc(F)cc2OCc2ccccc2)C[C@@H]2CC[C@H]1N2C(=O)NCc1ccc(C(F)(F)F)cc1	–	–	–	–	–	11	36	21
O=c1[nH]c2c(c(=O)n1C1CCCCC1)CCC2	–	–	–	–	–	–	·	·
CC1(C)CC(=O)CC(C)(C)N1O	11.5	–	–	–	–	–	·	·	PLCgamma1 ctr=–;PLCbeta3 conf=–
CN1C(=O)C(c2ccccc2)C(=O)N(C)C1=O	–	–	–	–	–	–	·	·
O=C(c1c[nH]c2ccc(S(=O)(=O)N3CCC4(CC3)OCCO4)cc2c1=O)N1CCC2(CC1)OCCO2	–	–	–	–	–	–	·	·
c1ccc(CC(NCc2ccco2)c2ccccc2)cc1 (stereo not drawn)	–	–	–	–	–	–	·	·
CCC(=O)N1N=C(c2c(O)n(CCc3ccccc3)c(=O)[nH]c2=O)CC1c1ccc(OC)c(OC)c1 (stereo not drawn)	–	–	–	–	–	–	·	·
CCOC(=O)[C@@H]1[C@H]2COc3ccc(Br)cc3[C@H]2N2C(=O)N(c3cccc(C)c3)C(=O)[C@]12C	–	–	–	–	23	9.3	30	19
Cc1cccc(OCC(=O)N2CCN(Cc3ccncc3)CC2)c1	13	–	–	–	–	11	–	–	PLCgamma1 ctr=–;PLCbeta3 conf=–
CC(C(=O)c1cn(C)c2ccccc12)c1ccccc1 (stereo not drawn)	–	–	–	–	–	11	–	–
CN(C)C(CNC(=O)Cc1c(Cl)cccc1Cl)c1ccccc1 (stereo not drawn)	–	–	–	–	–	–	·	·
CC/C(=N\Nc1cccc2ccccc12)c1c(O)[nH]c(=O)[nH]c1=O	–	–	–	–	–	–	·	·
O=C1NCN(c2ccccc2)C12CCN(C(c1cccc3ccccc13)c1nnnn1Cc1ccccc1)CC2 (stereo not drawn)	–	–	–	–	21	9.9	41	17	ADAM10 confirm=–;ADAM17 ctr=–
O=c1[nH]c2ccccc2n1C1CCN(C(c2nnnn2-c2ccc3c(c2)OCCO3)C2CC2)CC1 (stereo not drawn)	–	–	–	–	–	–	·	·
O=C(c1ccccc1F)c1cn(CC(=O)N2CCOCC2)c2ccccc12	–	–	–	–	–	8.6	–	–
Cc1cc(Cl)nc(N)n1	12.6	–	–	–	–	–	·	·	PLCgamma1 ctr=–;PLCbeta3 conf=–
COC(=O)C1=C(c2ccc(Cl)c(C(F)(F)F)c2)C[C@@H]2CC[C@H]1N2C(=O)N1CCC(O)(c2ccc(Cl)cc2)CC1	–	–	–	–	–	9.5	–	8.8
COC(=O)C1=C(c2ccc(-c3ccccc3)c(F)c2)C[C@@H]2CC[C@H]1N2C(=O)NC1CC1	–	–	–	–	–	11	–	–
O=C1NCN(c2ccccc2)C12CCN(C(c1cccs1)c1nnnn1-c1ccc3c(c1)OCCO3)CC2 (stereo not drawn)	–	–	–	–	–	9.0	29	13
SMILES	PLCg1 inh	DDE Tn7 FP inh	PLCb3 inh	DDE Tn6 FP inh	ADAM10 inh	ADAM17 inh	ADAM10 ctr	ADAM17 confirm	others
Nc1c(Br)cc([N+](=O)[O-])cc1[N+](=O)[O-]	–	–	–	–	–	–	·	·
CCN(CC)S(=O)(=O)c1ccc(C(=O)NC2CN3CCC2CC3)cc1 (stereo not drawn)	–	–	–	–	–	–	·	·
CCCCC(=O)N/N=C/c1c(O)n(C2CC2)c(=S)[nH]c1=O	10.4	–	–	–	–	–	·	·	PLCgamma1 ctr=–;PLCbeta3 conf=–
CN1CCN(CCC(C#N)(c2ccccc2)c2ccccc2)CC1	10.8	–	12.1	–	–	–	·	·	PLCgamma1 ctr=–;PLCbeta3 conf=–
COC(=O)C1=C(c2cc3ccccc3s2)C[C@@H]2CC[C@H]1N2C(=O)NCc1ccc(C(F)(F)F)cc1	–	–	–	–	24	12	–	12	ADAM10 confirm=–;ADAM17 ctr=–
COC(=O)C1=C(c2ccc(OCc3ccccc3)cc2)C[C@@H]2CC[C@H]1N2C(=O)NCc1ccccc1OC	–	–	–	–	–	9.7	28	14
CCOC(=O)CNC(=O)N1Cc2ccc(Br)cc2-n2nncc2C1	–	–	–	–	–	–	·	·
C=CCn1c(O)c(C(C)=NCCCN2CCOCC2)c(=O)[nH]c1=O	–	–	–	–	–	–	·	·
O=c1[nH]c2ccccc2n1C1CCN(C(c2ccccc2)c2nnnn2-c2ccc3c(c2)OCCO3)CC1 (stereo not drawn)	–	–	–	–	–	11	38	23
O=c1c2ccc(Cl)cc2[nH]c(=S)n1-c1cccnc1	–	–	–	–	–	–	·	·
O=C1NCN(c2ccccc2)C12CCN(C(c1ccnc3ccccc13)c1nnnn1Cc1ccccc1)CC2 (stereo not drawn)	–	–	–	–	–	–	·	·
COc1ccccc1NC(=O)COC(=O)c1cn(C)c2ccccc12	–	–	–	–	–	–	·	·
